Assay type in all cases: functional
The test system of experiment [1] is Mus musculus. Description: Analgesic activity in albino mouse assessed as paw licking latency at 100 mg/kg after 2 hrs by Eddy's hot plate method. The method, boiled down:
(§1)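 Albino mice of either sex, fasted 24 h, 6 per group. Compounds given at 100 mg/kg; control group received 2% acacia suspension, standard group pentazocine 35 mg/kg. Hot plate held at 55 ± 1 °C. Reaction time is the time to lick a hind paw or leap off the plate, recorded at 0, 30, 60, 120 and 240 min after dosing.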
On the technique in general: In hot-plate and tail-flick tests a longer latency is read as antinociception.

In experiment [2] the test system is Pseudomonas aeruginosa. The experiment can be described thus: Antibacterial activity against Pseudomonas aeruginosa at 50 ug/ml after 24 to 48 hrs by cup-plate method. To be noted: read-out: IZ. Put shortly: (§2)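 Sterile nutrient agar cooled to […] and seeded with 18-24 h sub-cultures, then poured at about 45-50 mL per dish. Wells cut with a 6 mm sterile cork borer and filled with 0.1 mL of each of two test dilutions. Plates incubated inverted at 37 °C for 24–48 h; inhibition zone diameters measured in mm. Streptomycin and procaine penicillin served as standards.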

Experiment [3] deals with Bacillus subtilis. Description: Antibacterial activity against Bacillus subtilis at 50 ug/ml after 24 to 48 hrs by cup-plate method. The conditions noted are these: read-out: IZ. The method, boiled down:
as §2

The subject of experiment [4] is Escherichia coli. Description: Antibacterial activity against Escherichia coli at 50 ug/ml after 24 to 48 hrs by cup-plate method. To be noted: read-out: IZ. Put shortly:
as §2

Experiment [5] deals with Pseudomonas aeruginosa. Description: Antibacterial activity against Pseudomonas aeruginosa at 100 ug/ml after 24 to 48 hrs by cup-plate method. The conditions noted are these: read-out: IZ. Put shortly:
as §2

For experiment [6], the system named is Mus musculus. Description: Analgesic activity in albino mouse assessed as paw licking latency at 100 mg/kg after 0.5 hrs by Eddy's hot plate method. The method, boiled down:
as §1

The test system of experiment [7] is Bacillus subtilis. Description: Antibacterial activity against Bacillus subtilis at 100 ug/ml after 24 to 48 hrs by cup-plate method. The conditions noted are these: read-out: IZ. Put shortly:
as §2

The subject of experiment [8] is Mus musculus. Description: Analgesic activity in albino mouse assessed as paw licking latency at 100 mg/kg after 4 hrs by Eddy's hot plate method. The method, boiled down:
as §1

Experiment [9] concerns Staphylococcus aureus. Description: Antibacterial activity against Staphylococcus aureus at 50 ug/ml after 24 to 48 hrs by cup-plate method. To be noted: read-out: IZ. The method, boiled down:
as §2

Experiment [10] deals with Escherichia coli. Description: Antibacterial activity against Escherichia coli at 100 ug/ml after 24 to 48 hrs by cup-plate method. The conditions noted are these: read-out: IZ. The method, boiled down:
as §2

Experiment [11] has as its system Staphylococcus aureus. Description: Antibacterial activity against Staphylococcus aureus at 100 ug/ml after 24 to 48 hrs by cup-plate method. The conditions noted are these: read-out: IZ. Put shortly:
as §2

Experiment [12] deals with Mus musculus. Description: Analgesic activity in albino mouse assessed as paw licking latency at 100 mg/kg after 1 hr by Eddy's hot plate method. Put shortly:
as §1

For the compound `N#CCCCSc1nnc(-c2cccc(-c3ccccc3F)c2)o1`, the Time in the experiment on Mus musculus [1] stood at 4.92 s; in the experiment with Mus musculus [6], 4.54 s; with Mus musculus [8], 4.49 s; with Mus musculus [12] it was 4.71 s. Also, the zone of inhibition at 50 µg/mL is 16 mm in the experiment with Pseudomonas aeruginosa [2], 12 mm in the experiment with Bacillus subtilis [3], 17 mm in the experiment with Escherichia coli [4] and 11 mm with Staphylococcus aureus [9]. The zone of inhibition at 100 µg/mL turned out to be 20 mm in the experiment on Pseudomonas aeruginosa [5], 18 mm in the experiment on Bacillus subtilis [7], 21 mm with Escherichia coli [10] and 16 mm in the experiment on Staphylococcus aureus [11].

As to `N#CCCCSc1nnc(-c2cccc(-c3cccc(Cl)c3)c2)o1`, the Time worked out at 5.12 s in the experiment with Mus musculus [1], 4.51 s in the experiment with Mus musculus [6], 4.71 s in the experiment with Mus musculus [8] and 4.77 s with Mus musculus [12]. For the same compound, the zone of inhibition at 50 µg/mL with Pseudomonas aeruginosa [2] was 12 mm; in the experiment on Bacillus subtilis [3] it was 8 mm; in the experiment with Escherichia coli [4], 10 mm; in the experiment on Staphylococcus aureus [9], 10 mm. Moreover, the zone of inhibition at 100 µg/mL in the experiment with Pseudomonas aeruginosa [5] was 16 mm; in the experiment with Bacillus subtilis [7], 16 mm; in the experiment with Escherichia coli [10] it was 17 mm; in the experiment with Staphylococcus aureus [11], 15 mm.

For the compound `FCCCCSc1nnc(-c2cccc(-c3cccc(Cl)c3)c2)o1`, the Time is recorded as 8.35 s in the experiment on Mus musculus [1], 5.56 s in the experiment on Mus musculus [6], 6.44 s in the experiment on Mus musculus [8] and 5.79 s in the experiment on Mus musculus [12]. Also, the zone of inhibition at 50 µg/mL with Pseudomonas aeruginosa [2] came out at 15 mm; with Bacillus subtilis [3], 15 mm; in the experiment on Escherichia coli [4], 12 mm; in the experiment on Staphylococcus aureus [9] it was 5 mm. The zone of inhibition at 100 µg/mL stood at 20 mm in the experiment with Pseudomonas aeruginosa [5], 20 mm with Bacillus subtilis [7], 15 mm in the experiment on Escherichia coli [10] and 12 mm in the experiment with Staphylococcus aureus [11].

With `COc1ccc(F)cc1-c1cccc(-c2nnc(SCCCC#N)o2)c1`, the Time in the experiment with Mus musculus [1] came to 4.99 s; in the experiment on Mus musculus [6], 4.92 s; in the experiment with Mus musculus [8], 4.74 s; in the experiment with Mus musculus [12], 4.86 s. Besides, the zone of inhibition at 50 µg/mL came to 15 mm in the experiment on Pseudomonas aeruginosa [2], 7 mm in the experiment on Bacillus subtilis [3], 10 mm in the experiment with Escherichia coli [4] and 7 mm in the experiment with Staphylococcus aureus [9]. For the same compound, the zone of inhibition at 100 µg/mL came out at 18 mm in the experiment with Pseudomonas aeruginosa [5], 18 mm in the experiment with Bacillus subtilis [7], 18 mm in the experiment with Escherichia coli [10] and 13 mm in the experiment with Staphylococcus aureus [11].

Consider `COc1ccccc1-c1cccc(-c2nnc(SCCCC#N)o2)c1`, for which the Time in the experiment on Mus musculus [1] is 6.57 s; in the experiment with Mus musculus [6], 5.25 s; with Mus musculus [8] it was 5.59 s; in the experiment on Mus musculus [12] it was 5.4 s. Besides, the zone of inhibition at 50 µg/mL in the experiment with Pseudomonas aeruginosa [2] is 9 mm; with Bacillus subtilis [3], 17 mm; with Escherichia coli [4] it was 10 mm; with Staphylococcus aureus [9], 12 mm. Also, the zone of inhibition at 100 µg/mL turned out to be 20 mm with Pseudomonas aeruginosa [5], 20 mm with Bacillus subtilis [7], 20 mm in the experiment on Escherichia coli [10] and 18 mm in the experiment on Staphylococcus aureus [11].

Take `CN[C@@H]1[C@H](O[C@H]2[C@H](O[C@H]3[C@H](O)[C@@H](O)[C@H](N=C(N)N)[C@@H](O)[C@@H]3N=C(N)N)O[C@@H](C)[C@]2(O)C=O)O[C@@H](CO)[C@H](O)[C@H]1O` [STREPTOMYCIN]: the zone of inhibition at 50 µg/mL in the experiment on Pseudomonas aeruginosa [2] and with Escherichia coli [4] was 21 mm each time. Further, the zone of inhibition at 100 µg/mL in the experiment with Pseudomonas aeruginosa [5] and with Escherichia coli [10] was 25 mm throughout.
